Measurements reported in the M2OR odorant receptor database.

Assays:
Settings in all cases: stereoisomer not certain
[1] = molecular target: T1, OR10G2 (Homo sapiens) (UniProt Q8NGC3)
T1 sequence (whole entry): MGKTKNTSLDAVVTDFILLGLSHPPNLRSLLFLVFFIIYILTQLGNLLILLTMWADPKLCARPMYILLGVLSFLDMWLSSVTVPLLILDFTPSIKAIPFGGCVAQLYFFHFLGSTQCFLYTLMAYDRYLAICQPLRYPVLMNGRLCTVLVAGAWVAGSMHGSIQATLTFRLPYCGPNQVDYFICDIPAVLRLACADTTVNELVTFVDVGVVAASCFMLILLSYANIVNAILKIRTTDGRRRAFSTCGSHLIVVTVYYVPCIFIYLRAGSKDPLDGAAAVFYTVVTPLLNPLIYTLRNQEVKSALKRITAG
Procedure, shortened: (§1)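 Transient luciferase assays in mammalian cell lines were common, though methods varied by source. The values come from published papers and their supplementary material, with extra details from the original authors when needed. Responsive refers to a measured signal the original authors judged statistically different from baseline, and non-responsive (inactive) to the remainder.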

[2] = molecular target: T2, OR10G3 (Homo sapiens) (UniProt Q8NGC4)
T2 sequence (whole entry): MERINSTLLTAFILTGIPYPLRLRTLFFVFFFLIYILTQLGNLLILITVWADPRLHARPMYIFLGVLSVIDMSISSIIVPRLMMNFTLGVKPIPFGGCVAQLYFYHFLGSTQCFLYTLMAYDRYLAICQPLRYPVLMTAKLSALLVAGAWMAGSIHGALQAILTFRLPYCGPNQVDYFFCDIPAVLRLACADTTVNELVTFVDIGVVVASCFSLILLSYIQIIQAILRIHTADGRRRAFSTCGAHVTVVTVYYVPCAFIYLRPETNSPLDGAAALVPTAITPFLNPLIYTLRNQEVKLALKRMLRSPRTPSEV
Procedure, shortened: as §1

[3] = molecular target: T3, OR10G4 (Homo sapiens) (UniProt Q8NGN3)
T3 sequence (whole entry): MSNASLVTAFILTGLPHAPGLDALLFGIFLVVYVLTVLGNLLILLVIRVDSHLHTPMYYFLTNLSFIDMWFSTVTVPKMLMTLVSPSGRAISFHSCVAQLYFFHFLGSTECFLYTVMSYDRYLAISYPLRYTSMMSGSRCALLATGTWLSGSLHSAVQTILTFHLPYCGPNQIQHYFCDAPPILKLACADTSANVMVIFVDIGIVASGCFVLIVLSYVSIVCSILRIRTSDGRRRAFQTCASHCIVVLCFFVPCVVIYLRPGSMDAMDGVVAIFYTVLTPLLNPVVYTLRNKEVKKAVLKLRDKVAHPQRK
Procedure, shortened: as §1

[4] = molecular target: T4, OR10G6 (Homo sapiens) (UniProt Q8NH81)
T4 sequence (whole entry): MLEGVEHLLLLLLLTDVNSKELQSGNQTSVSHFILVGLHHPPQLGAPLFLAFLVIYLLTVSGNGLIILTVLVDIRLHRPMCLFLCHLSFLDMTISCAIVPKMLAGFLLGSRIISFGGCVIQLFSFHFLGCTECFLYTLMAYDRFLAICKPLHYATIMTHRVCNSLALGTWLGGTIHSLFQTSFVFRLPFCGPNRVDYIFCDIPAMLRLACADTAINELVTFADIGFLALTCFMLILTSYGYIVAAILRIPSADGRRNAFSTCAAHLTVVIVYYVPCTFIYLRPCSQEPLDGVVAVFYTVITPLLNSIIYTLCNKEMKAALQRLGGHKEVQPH
Procedure, shortened: as §1

[5] = molecular target: T5, OR10G7 (Homo sapiens) (UniProt Q8NGN6)
T5 sequence (whole entry): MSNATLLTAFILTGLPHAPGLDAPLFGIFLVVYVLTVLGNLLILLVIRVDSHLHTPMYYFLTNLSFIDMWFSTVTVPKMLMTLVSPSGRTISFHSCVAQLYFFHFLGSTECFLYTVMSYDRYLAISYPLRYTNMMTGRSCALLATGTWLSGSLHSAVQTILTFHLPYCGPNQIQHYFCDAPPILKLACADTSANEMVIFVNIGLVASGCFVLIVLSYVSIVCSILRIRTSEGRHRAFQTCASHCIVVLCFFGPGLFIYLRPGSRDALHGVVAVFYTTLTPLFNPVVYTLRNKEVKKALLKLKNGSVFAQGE
Procedure, shortened: as §1

[6] = molecular target: T6, OR10G8 (Homo sapiens) (UniProt Q8NGN5)
T6 sequence (whole entry): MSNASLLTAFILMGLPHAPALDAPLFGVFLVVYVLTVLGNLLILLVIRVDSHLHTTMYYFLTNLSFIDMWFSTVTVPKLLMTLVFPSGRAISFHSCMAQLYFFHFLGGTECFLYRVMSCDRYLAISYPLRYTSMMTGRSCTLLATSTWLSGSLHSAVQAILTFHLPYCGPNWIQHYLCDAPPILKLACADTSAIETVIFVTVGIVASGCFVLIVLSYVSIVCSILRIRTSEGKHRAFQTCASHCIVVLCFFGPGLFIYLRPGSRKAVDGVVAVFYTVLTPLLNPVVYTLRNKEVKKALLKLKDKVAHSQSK
Procedure, shortened: as §1

[7] = molecular target: T7, OR10G9 (Homo sapiens) (UniProt Q8NGN4)
T7 sequence (whole entry): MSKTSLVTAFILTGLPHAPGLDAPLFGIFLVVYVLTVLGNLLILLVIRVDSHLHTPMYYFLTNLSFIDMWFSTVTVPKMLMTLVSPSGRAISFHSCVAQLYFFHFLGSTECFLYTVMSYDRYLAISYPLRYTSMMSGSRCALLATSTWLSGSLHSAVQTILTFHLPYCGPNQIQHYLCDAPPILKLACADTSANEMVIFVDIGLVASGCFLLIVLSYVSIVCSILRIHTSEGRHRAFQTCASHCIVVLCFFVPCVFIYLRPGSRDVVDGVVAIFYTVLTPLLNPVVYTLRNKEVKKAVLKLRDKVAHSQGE
Procedure, shortened: as §1

[8] = molecular target: T8, OR10H1 (Homo sapiens) (UniProt Q9Y4A9)
T8 sequence (whole entry): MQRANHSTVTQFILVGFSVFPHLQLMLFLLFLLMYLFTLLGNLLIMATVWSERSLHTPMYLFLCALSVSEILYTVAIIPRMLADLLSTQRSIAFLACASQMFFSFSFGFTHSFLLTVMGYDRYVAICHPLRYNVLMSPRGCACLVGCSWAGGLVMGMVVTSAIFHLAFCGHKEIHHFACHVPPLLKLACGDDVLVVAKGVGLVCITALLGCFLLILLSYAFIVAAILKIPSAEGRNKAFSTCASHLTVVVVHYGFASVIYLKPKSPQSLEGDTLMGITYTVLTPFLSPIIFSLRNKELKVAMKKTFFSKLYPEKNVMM
Procedure, shortened: as §1

[9] = molecular target: T9, OR10H2 (Homo sapiens) (UniProt O60403)
T9 sequence (whole entry): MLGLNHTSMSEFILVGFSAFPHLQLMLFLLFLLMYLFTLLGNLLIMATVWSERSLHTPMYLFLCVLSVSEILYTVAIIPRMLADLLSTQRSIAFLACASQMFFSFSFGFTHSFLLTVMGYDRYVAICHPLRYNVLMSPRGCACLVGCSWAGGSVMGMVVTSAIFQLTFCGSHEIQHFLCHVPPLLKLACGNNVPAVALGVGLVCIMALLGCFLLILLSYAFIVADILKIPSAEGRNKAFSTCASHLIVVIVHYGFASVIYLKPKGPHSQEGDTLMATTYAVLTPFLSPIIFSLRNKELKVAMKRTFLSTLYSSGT
Procedure, shortened: as §1

[10] = molecular target: T10, OR10H3 (Homo sapiens) (UniProt O60404)
T10 sequence (whole entry): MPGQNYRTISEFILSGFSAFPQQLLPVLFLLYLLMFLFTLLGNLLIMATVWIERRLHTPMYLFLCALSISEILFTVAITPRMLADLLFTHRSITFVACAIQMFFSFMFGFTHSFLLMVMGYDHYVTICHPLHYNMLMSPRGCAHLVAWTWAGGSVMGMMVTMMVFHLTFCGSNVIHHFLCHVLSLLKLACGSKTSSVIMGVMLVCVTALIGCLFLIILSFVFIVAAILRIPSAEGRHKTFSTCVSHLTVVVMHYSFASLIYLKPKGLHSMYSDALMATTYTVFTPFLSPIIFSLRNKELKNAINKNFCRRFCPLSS
Procedure, shortened: as §1

Measured: odorant receptor agonist call;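 note: active if original authors judged signal statistically different from baseline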

CCC(S)C(C)CO (stereo not given)
inactive: all assays above
